Our source for the MIC99 and MIC50 values is ChEMBL document CHEMBL1137559, “Rational design of 5'-thiourea-substituted alpha-thymidine analogues as thymidine monophosphate kinase inhibitors capable of inhibiting mycobacterial growth” (J Med Chem, 2007).

In brackets after ≈: the same amount, converted by molar mass.

The test system of this test is Mycobacterium tuberculosis variant bovis. Briefly: Growth inhibition of Mycobacterium bovis BCG 1173P2. The format is functional, Mycobacterium bovis BCG str. Pasteur 1173P2. In short, it runs like this:
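Broth microdilution in 7H9 Middlebrook medium with 0.2% glycerol, 0.5% Tween 80 and OADC. Uses two-fold serial dilutions and about 10^5 bacteria/ml, incubated at 37 °C. Resazurin 0.01% was added at day 8 and incubated overnight, then read as OD 570 minus 630 nm. MIC was taken as the lowest concentration preventing the blue-to-pink change.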
What is called MIC99 is an inhibitory concentration at the 99% level, which refers to growth in some studies and to a panel of isolates in others. `Cc1cn([C@@H]2C[C@H](O)[C@@H](CNC(=S)NCCc3ccc(Cl)c(Cl)c3)O2)c(=O)[nH]c1=O` had an MIC99 of 50 µg/mL (≈ 106 µM).
One may read the MIC50 as an inhibitory concentration at the 50% level, which refers to growth in some studies and to a panel of isolates in others. In turn, `Cc1cn([C@@H]2C[C@H](O)[C@@H](CNC(=O)Nc3ccc(Cl)c(C(F)(F)F)c3)O2)c(=O)[nH]c1=O` displayed an MIC50 of 40 µg/mL (≈ 86.4 µM).
On to `Cc1cn([C@@H]2C=C[C@@H](CNC(=S)Nc3ccc(Cl)c(C(F)(F)F)c3)O2)c(=O)[nH]c1=O`, for which the MIC99 turned out to be 100 µg/mL (≈ 217 µM).
`Cc1cn([C@@H]2CC[C@@H](CNC(=S)Nc3ccc(Cl)c(C(F)(F)F)c3)O2)c(=O)[nH]c1=O` registered an MIC99 of 40 µg/mL (≈ 86.4 µM).
Same read-out and setting: for `Cc1cn([C@@H]2C[C@H](O)[C@@H](CNC(=S)NCc3ccc(Cl)c(C(F)(F)F)c3)O2)c(=O)[nH]c1=O` the value was 40 µg/mL (≈ 81.2 µM).
The same measure, in the same setting: for `Cc1cn([C@@H]2C[C@H](O)[C@@H](CNC(=S)Nc3ccc4c(c3)C(=O)OC43c4ccc(O)cc4Oc4cc(O)ccc43)O2)c(=O)[nH]c1=O` the value was above 150 µg/mL.
The same measure, in the same setting: the value for `Cc1cn([C@@H]2C[C@H](O)[C@@H](CNC(=S)Nc3ccc(Cl)c(Cl)c3)O2)c(=O)[nH]c1=O` was 25 µg/mL (≈ 56.1 µM); that for `Cc1cn([C@@H]2C[C@H](O)[C@@H](CN)O2)c(=O)[nH]c1=O` was above 40 µg/mL.
Take `Cc1cn([C@@H]2C[C@H](O)[C@@H](CNC(=O)Nc3ccc(Cl)c(Cl)c3)O2)c(=O)[nH]c1=O`: the MIC50 worked out at 40 µg/mL (≈ 93.2 µM).
Take `Cc1cn([C@@H]2C[C@H](O)[C@@H](CNC(=S)Nc3ccc(Cl)c(C(F)(F)F)c3)O2)c(=O)[nH]c1=O`: the MIC99 stood at 20 µg/mL (≈ 41.8 µM).
